# Bioassay records: PubChem BioAssay, several laboratories
# Hits are enriched below; roughly 3.7% of the tested compounds scored in any of these assays.
# FXN GAA850 act = activators of GAA850 frataxin (FXN) promoter | HEK293 lucGAA850 FXN promoter luciferase reporter, 24 h; percent of 10 µM SAHA response | activation, % at 6 µM | 360,000 compounds, 0.56% hits;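 active means activation above the average of all compounds screened plus 3 SD, cutoff fixed separately per campaign, cut at about 7.5% in these data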;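 further: 0% = DMSO wells and 100% = 10 µM SAHA wells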
# SR-BI DiI inh = inhibitors of mouse SR-BI mediated HDL lipid uptake. ldlA[mSR-BI] CHO cells, DiI-HDL uptake fluorescence, 3 h. inhibition, % at 12.5 µM. 320,000 compounds, 0.96% hits;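 active means mean replicate inhibition of at least 70% and a set share of replicates each scoring 70 or more; inconclusive means meets just one of the two criteria; inactive means fails both criteria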;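 further: 0% = median of neutral control wells and 100% = median of positive control wells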
# SR-BI uptake up = activators of SR-BI mediated HDL lipid uptake. 320,000 compounds, 0.096% hits. activation, % at 12.5 µM. CHO ldlA[mSR-BI] cells, DiI-HDL uptake fluorescence, 3 h; 100 = double the neutral-control signal. AID 504775;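 active means mean replicate activation of at least 60% and every replicate at or above 60%; inconclusive means mean or all-replicate condition met, but not both; inactive means mean below 60% and not all replicates reaching 60%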;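 further: 0% = median plate neutral-control signal and 100% = twice that signal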
#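 Test system: SR-BI-overexpressing, LDLR-lacking CHO cells; Also added: labelled HDL, 10 µg/mL; Measured by: bottom-read cell fluorescence after medium removal, ex 550/em 595 nm; Timing: 3 h uptake period with compound, 37 °C; Buffer or medium: F12, 0.5% BSA, 25 mM HEPES; Doses: single compound concentration, delivered by pin transfer.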
# GASC-1 inh = inhibitors of human GASC-1 (JMJD2C) demethylase. Q9H3R0. GST-JMJD2C(1-420) H3K9me3 demethylation, DELFIA europium. inhibition, % at 2.35 µM. 330,000 compounds, 0.069% hits;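 active means more than half of a compound's replicate wells show inhibition beyond 50%, single wells judged on their own value; inconclusive means some, but no more than half, of replicates pass 50% inhibition; inactive means no replicate passes 50% inhibition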;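 further: signal counts dimethyl H3K9 product captured on neutravidin plate; 0% = median of DMSO wells and 100% = 0.3 times that DMSO median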
# Target sequence (Q9H3R0 1-420 limits assumed): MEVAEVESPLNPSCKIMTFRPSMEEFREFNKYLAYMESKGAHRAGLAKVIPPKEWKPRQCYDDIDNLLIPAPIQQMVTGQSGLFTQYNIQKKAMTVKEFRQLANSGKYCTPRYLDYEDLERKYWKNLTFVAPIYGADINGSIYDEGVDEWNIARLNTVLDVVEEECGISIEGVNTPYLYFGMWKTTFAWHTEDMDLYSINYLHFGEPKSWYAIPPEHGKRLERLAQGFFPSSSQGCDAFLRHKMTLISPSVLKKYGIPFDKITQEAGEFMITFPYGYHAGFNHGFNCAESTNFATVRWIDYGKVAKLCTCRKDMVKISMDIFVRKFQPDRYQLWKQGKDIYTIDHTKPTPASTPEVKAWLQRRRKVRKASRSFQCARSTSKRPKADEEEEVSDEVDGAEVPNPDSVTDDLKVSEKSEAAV
# AHR activator = activates the human aryl hydrocarbon receptor | activation, % at 5 µM | AHR-responsive luciferase reporter cells, luminescence | 320,000 compounds, 2.5% hits | AID 2796 | P35869; in the data active means activation above about 47%;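 further: 0% = vehicle wells and 100% = reference agonist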
# An asterisk follows results filed as active; ? = inconclusive; . = not tested or not shown.
SMILES,FXN GAA850 act,SR-BI DiI inh,SR-BI uptake up,GASC-1 inh,AHR activator
Oc1ccc(Cl)cc1C1=NNC(c2ccc(Cl)cc2)C1 (stereo not drawn),5,84*,-84,-2,77*
CCC(=O)N(Cc1c(C)nn(-c2ccccc2)c1Cl)c1ccc(Cl)cc1,2,-6,6,-1,-1
CCCCOC(=O)/C=C\C(=O)NC(N)=O,3,-28,28,-1,14
Cc1cc(C)n(-c2ccc(NC(=O)C3CCCCN3Cc3cccc4c3OCO4)cc2)n1 (stereo not drawn),-5,89*,-89,18,.
COc1ccc(Cl)cc1Nc1nc(-c2sc(NC(=O)C(C)(C)C)nc2C)cs1,-1,47,-47,7,16
Cc1ccc(NC(=O)/C=C/c2cccs2)c([N+](=O)[O-])c1,-1,1,-1,56*,3
Oc1ccc2ccccc2c1/C=N/Nc1nnc(-c2ncc[nH]2)c2ccccc12,-5,136*,-136,4,24
S=C(NCc1ccc2[nH]c3c(c2c1)CCCC3)Nc1ccccc1Cl,0,66,-66,5,58*
O=C1Nc2ccccc2C1C(C[N+](=O)[O-])c1ccccc1 (stereo not drawn),1,-1,1,1,6
CN(C)C(=C(C#N)C#N)N1CCN(c2ccc(Cl)cc2)CC1,-1,.,.,19,68*
Cc1ccccc1-c1nc(-c2ccc(NC(=O)c3cccs3)cc2)no1,2,55,-55,-1,57*
COc1ccc(NC(=O)CSCC(=O)Nc2nnc(CC(C)C)s2)cc1,0,-11,11,-5,-1
Cc1cc(C)c(-c2cc(NC(=O)CSc3n[nH]c(N)n3)n(-c3ccccc3)n2)cc1C,2,42,-42,-4,56*
CCc1cc(=O)oc2cc(C)cc(OCC(=O)NCc3ccncc3)c12,0,-5,5,-10,75*
CCCn1c(=O)c2c(nc3n2CCCN3CCc2ccccc2)n(C)c1=O,2,9,-9,3,6
C/C(=N\Nc1nc2ccccc2s1)c1ccc(Br)s1,1,61,-61,3,54*
CC1(C)C(=O)Nc2ccccc2N1C(=O)COC(=O)Cc1c(F)cccc1Cl,2,-8,8,-8,-1
O=[N+]([O-])c1ccc(N/N=C/c2cccc(O)c2)cc1,-1,54,-54,10,0
O=C(Nc1ccccc1)c1nc2ccccc2s1,3,-13,13,10,33
CC1CCN(C(C(=O)Nc2ccc3c(c2)OCO3)c2ccccc2)CC1 (stereo not drawn),-2,-26,26,3,48*
O=C(N/N=C/c1c[nH]c2ccc(Br)cc12)c1ccncc1,-1,-19,19,-3,74*
O=C(CSc1nnnn1-c1ccc(F)cc1F)Nc1ccccc1F,0,4,-4,-1,6
COc1ccc(-c2c(C#Cc3ccsc3)c3cc(-c4cccc5[nH]ccc45)ccc3n2C)cc1,2,21,-27,4,12
C/C(=N\NC(=O)c1c(Cl)c(C)nn1C)c1ccc(NC(=O)COc2ccc(Cl)cc2C)cc1,0,72*,-72,-5,2
NC(=O)C1CCN(C(=O)C2c3ccccc3C(=O)N3CCc4ccccc4C23)CC1 (stereo not drawn),1,-10,10,-1,61*
SMILES,FXN GAA850 act,SR-BI DiI inh,SR-BI uptake up,GASC-1 inh,AHR activator
CCCCOc1ccc(Br)cc1/C(C)=N/NC1=NCCN1,-4,.,.,-19,57*
Brc1ccc(/C=N/Nc2ccc3ccccc3n2)cc1,7.8*,-6,6,-5,69*
Cc1cc(NC(=O)/C=C/c2cccc(F)c2)n(-c2nc3ccccc3[nH]2)n1,2,95*,-95,10,74*
CCCCC(=O)Nc1ccc(NC(=O)c2ccc(C)c([N+](=O)[O-])c2)cc1OC,2,42,-42,2,72*
O=c1[nH]c2ccccc2nc1-c1ccc(Cl)cc1,3,7,-7,-24,76*
O=C(Nc1cccc([N+](=O)[O-])c1)c1cc2ccccc2cc1O,-8,129*,-129,0,24
Cc1cc(N2CCCCCC2)nc2ccc(F)cc12,-3,-7,7,9,58*
Cn1cc(C(=O)N/N=C/c2ccc3c(c2)OCO3)c2ccccc21,-2,4,-4,0,-6
CC(=O)c1c(C)[nH]c(C(=O)OCc2cccc(Cl)c2)c1C,5,71*,-71,37,16
Cc1ccc(C)c(-c2cc(C(=O)Nc3cccnc3)c3ccccc3n2)c1,-2,28,-28,3,11
CCN(CC)S(=O)(=O)c1ccc(C)c(NC(=S)N2CCN(C/C=C/c3ccccc3)CC2)c1,-2,59,-59,-11,1
CSc1ccccc1NC(=O)CSCc1nc2sc(C)c(C)c2c(=O)[nH]1,-1,-57,57,1,4
O=C(Nc1ccc(NC(=O)c2cccs2)cc1)c1ccc2c(c1)OCCO2,-14,.,.,-7,-14
CCOc1ccccc1NC(=O)Nc1ccc(Br)cn1,0,-25,25,-4,16
Cc1ccc(-c2nn3c(C)nnc3s2)cc1NC(=O)c1ccc(-c2ccc(Cl)cc2Cl)o1,2,79*,-79,.,0
Cc1cc(NC(=O)CSc2nnc(C)n2-c2ccccc2C)no1,2,-28,28,-4,1
O=C(Nc1ccc(F)cc1F)c1cc(-c2ccco2)nc2ccccc12,-1,.,.,-13,45
CCN(C[C@H]1N[C@@](CC)(C(=O)OC)[C@H]2C(=O)N(C)C(=O)[C@@H]12)S(=O)(=O)c1ccc(OC)cc1,1,-8,8,13,0
Cc1ccc(NC(=O)c2ccc3c(c2)CCN3S(C)(=O)=O)cc1,1,.,.,.,.
C=CCn1c(C)cc(C(=O)CSc2n[nH]c(N)n2)c1C,4,-2,2,18,50*
CCCn1nc(NC(=O)CC(C)C)c2cc3cccc(C)c3nc21,-1,20,-20,5,5
CCN(c1ccc(NC(=O)COC(=O)c2ccc(S(=O)(=O)N3CCCC3)cc2)cc1)C(C)C,-2,-26,26,-2,9
COc1cc2c(OC(C)=O)c3c(c(-c4ccc5c(c4)OCO5)c2cc1OC)C(=O)OC3,1,21,-21,-9,-1
Cc1cccc(-n2ncc3c(NCCCN4CCCC4=O)ncnc32)c1,1,13,-13,4,25
Cc1ccc2nc(C)cc(N/N=C/c3cccc(O)c3)c2c1,1,26,-26,9,13
COc1ccc(NC(=O)C(F)(F)F)cc1OC,1,78*,-78,-3,2
Cc1cccc(/C=N\NC(=O)c2csnn2)c1,5,-20,20,-30,70*
COc1ccccc1NC(=O)c1ccc(NC(=O)CN2CCCC2)cc1,2,22,-22,-31,53*
CCN(CC(=O)c1c(N)n(C)c(=O)n(C)c1=O)c1cccc2ccccc12,-3,-11,11,1,50*
